The source made the active and inactive calls. No cut-off for these calls is given here.
Experiments:
[1] = Toxicity in BALB/c mouse allografted with mouse 67NR cells assessed as increase in granulocyte count at 50 mg/kg, po for 5 days a week; assay type: organism-based; details: in vivo, 168 h, time 1 weeks
[2] = Toxicity in BALB/c mouse allografted with mouse 67NR cells assessed as effect on hematocrit levels at 50 mg/kg, po for 5 days a week; assay type: organism-based; details: in vivo, 168 h, time 1 weeks
[3] = Toxicity in BALB/c mouse allografted with mouse 67NR cells assessed as effect on hemoglobin levels at 50 mg/kg, po for 5 days a week; assay type: organism-based; details: in vivo, 168 h, time 1 weeks
[4] = Toxicity in BALB/c mouse assessed as macroscopic changes in spleen at 10 to 50 mg/kg, po for 5 days a week for 2 weeks; assay type: organism-based; details: in vivo, 336 h, dose 10-50 mg/kg
Method in brief: (§1)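 Female BALB/c mice, three per dose, received oral doses of 10 mg/kg/day, 5 days a week for 2 weeks. Later mice received 20 or 50 mg/kg. Body weight and general health, including feces, were followed. After cervical dislocation, liver, kidney and spleen were weighed, and liver, kidneys, intestines and spleen were assessed macroscopically.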

[5] = Toxicity in BALB/c mouse allografted with mouse 67NR cells assessed as increase in monocyte count at 50 mg/kg, po for 5 days a week; assay type: organism-based; details: in vivo, 168 h, time 1 weeks
Steryl-sulfatase = target: T1, Steryl-sulfatase (Homo sapiens, UniProt P08842); test: Inhibition of human placental STS using [3H]E1S as substrate incubated for 3 hrs by radioisotope enzymatic assay; assay type: tissue-based, Placenta
T1 sequence (P08842 whole entry): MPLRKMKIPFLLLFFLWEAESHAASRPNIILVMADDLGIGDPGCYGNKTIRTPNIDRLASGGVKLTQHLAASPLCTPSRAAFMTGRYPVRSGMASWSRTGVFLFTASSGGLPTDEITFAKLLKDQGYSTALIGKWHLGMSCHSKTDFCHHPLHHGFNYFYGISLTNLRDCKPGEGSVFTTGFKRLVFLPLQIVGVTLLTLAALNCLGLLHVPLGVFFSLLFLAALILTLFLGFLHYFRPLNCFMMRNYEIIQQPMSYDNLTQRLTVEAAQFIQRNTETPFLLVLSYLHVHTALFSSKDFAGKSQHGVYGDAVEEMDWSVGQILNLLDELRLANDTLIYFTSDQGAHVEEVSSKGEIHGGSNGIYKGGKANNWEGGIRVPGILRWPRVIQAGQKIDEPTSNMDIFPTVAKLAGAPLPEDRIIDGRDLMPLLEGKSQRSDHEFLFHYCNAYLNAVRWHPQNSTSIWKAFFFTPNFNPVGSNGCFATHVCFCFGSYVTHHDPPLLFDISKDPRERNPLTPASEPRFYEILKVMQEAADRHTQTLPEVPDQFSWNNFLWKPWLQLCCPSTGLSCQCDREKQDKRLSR
Method in brief: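 Purified placental STS, 5 U (1 U hydrolyses 100 μM NPS in 1 h at 37 °C), incubated with [3H]E1S (3 nM, 4 × 10⁴ Bq) and inhibitor in 20 mM Tris-HCl pH 7.4 for 3 h at 37 °C. The hydrolysis product was extracted into toluene and counted. Results are expressed as residual STS activity (%) from triplicate runs.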

[6] = Toxicity in BALB/c mouse assessed as weight change of spleen at 10 to 50 mg/kg, po for 5 days a week for 2 weeks; assay type: organism-based; details: in vivo, 336 h, dose 10-50 mg/kg; method in brief: as §1
[7] = Toxicity in BALB/c mouse assessed as maximum tolerated dose administered orally for 5 days a week; details: in vivo, route po, time 1 weeks
Method in brief: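 Female Balb/c mice, three per dose, were dosed per os, starting at 10 mg/kg/day and then at 20 and 50 mg/kg, 5 days a week for 2 weeks. Body weight and general health were followed. At autopsy, liver, kidney and spleen were weighed and examined macroscopically.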

[8] = Toxicity in BALB/c mouse allografted with mouse 67NR cells assessed as increase in aspartate aminotransferase levels in plasma at 50 mg/kg, po for 5 days a week; assay type: organism-based; details: in vivo, 168 h, time 1 weeks
[9] = Toxicity in BALB/c mouse allografted with mouse 67NR cells assessed as decrease in spleen weight at 50 mg/kg, po for 5 days a week; assay type: organism-based; details: in vivo, 168 h, time 1 weeks
[10] = Toxicity in BALB/c mouse assessed as weight change of liver at 10 to 50 mg/kg, po for 5 days a week for 2 weeks; assay type: organism-based; details: in vivo, 336 h, dose 10-50 mg/kg; method in brief: as §1
[11] = Toxicity in BALB/c mouse assessed as macroscopic changes in liver at 10 to 50 mg/kg, po for 5 days a week for 2 weeks; assay type: organism-based; details: in vivo, 336 h, dose 10-50 mg/kg; method in brief: as §1
[12] = Toxicity in BALB/c mouse assessed as body weight loss at 10 to 50 mg/kg, po for 5 days a week for 2 weeks; assay type: organism-based; details: in vivo, 336 h, dose 10-50 mg/kg; method in brief: as §1
[13] = Toxicity in BALB/c mouse allografted with mouse 67NR cells assessed as increase in alanine aminotransferase levels in plasma at 50 mg/kg, po for 5 days a week; assay type: organism-based; details: in vivo, 168 h, time 1 weeks
[14] = Toxicity in BALB/c mouse assessed as weight change of kidney at 10 to 50 mg/kg, po for 5 days a week for 2 weeks; assay type: organism-based; details: in vivo, 336 h, dose 10-50 mg/kg; method in brief: as §1
[15] = Toxicity in BALB/c mouse assessed as change in feces consistency at 50 mg/kg, po for 5 days a week for 2 weeks; assay type: organism-based; details: in vivo, 336 h; method in brief: as §1
[16] = (§2) In vivo inhibition of STS in BALB/c mouse allografted with mouse 67NR cells assessed as residual enzyme activity in liver lysates using [3H]E1S as substrate at 50 mg/kg, po for 5 days a week followed by incubation of […] with [3H]E1S for 3 hrs by radioisotope enzymatic assay (reference value: 100%); assay type: functional; details: time 1 weeks
Mus musculus = test: In vivo inhibition of STS in BALB/c mouse allografted with mouse 67NR cells assessed as reduction in estradiol level in plasma at 50 mg/kg, po administered 5 days a week by ELISA; assay type: functional, organism-based; details: time 1.0 weeks
[17] = Toxicity in BALB/c mouse allografted with mouse 67NR cells assessed as enlarged liver at 50 mg/kg, po for 5 days a week; assay type: organism-based; details: in vivo, 168 h, time 1 weeks
[18] = Toxicity in BALB/c mouse allografted with mouse 67NR cells assessed as increase in blood urea levels at 50 mg/kg, po for 5 days a week; assay type: organism-based; details: in vivo, 168 h, time 1 weeks
[19] = Toxicity in BALB/c mouse allografted with mouse 67NR cells assessed as effect on erythrocyte count at 50 mg/kg, po for 5 days a week; assay type: organism-based; details: in vivo, 168 h, time 1 weeks
[20] = Toxicity in BALB/c mouse allografted with mouse 67NR cells assessed as decrease in lymphocyte count at 50 mg/kg, po for 5 days a week; assay type: organism-based; details: in vivo, 168 h, time 1 weeks
[21] = Toxicity in BALB/c mouse assessed as macroscopic changes in kidneys at 10 to 50 mg/kg, po for 5 days a week for 2 weeks; assay type: organism-based; details: in vivo, 336 h, dose 10-50 mg/kg; method in brief: as §1
[22] = as §2, with “tumor” for “liver”; assay type: functional, Neoplasm; details: time 1 weeks
[23] = Toxicity in BALB/c mouse assessed as toxic effects at 10 to 50 mg/kg, po for 5 days a week for 2 weeks; assay type: organism-based; details: in vivo, 336 h, dose 10-50 mg/kg; method in brief: as §1
[24] = Toxicity in BALB/c mouse assessed as macroscopic changes in intestines at 10 to 50 mg/kg, po for 5 days a week for 2 weeks; assay type: organism-based; details: in vivo, 336 h, dose 10-50 mg/kg; method in brief: as §1
[25] = Toxicity in BALB/c mouse allografted with mouse 67NR cells assessed as body weight loss at 50 mg/kg, po for 5 days a week and measured 3 times a week relative to control; assay type: organism-based; details: in vivo, 168 h, time 1 weeks
[26] = target: T2, Steryl-sulfatase (Homo sapiens) (UniProt P08842); test: Inhibition of STS in human MCF7 cells assessed as residual enzyme activity using [3H]E1S as substrate at 100 nM incubated for 20 hrs by radioisotope cellular assay relative to control; assay type: cell-based
T2 sequence (whole entry): T1 sequence (P08842 whole entry)
Method in brief: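 MCF-7 cells were grown in DMEM with 10% FBS to 80% confluence, then seeded at 1 × 10⁵ cells/well. Cells were incubated 20 h at 37 °C, 5% CO₂, in serum-free medium with [³H]E1S (3 nM, 4 × 10⁴ Bq), with or without inhibitor at 100, 10 or 1 nM. The hydrolysis product in the collected medium was extracted into toluene and counted by scintillation. Run in triplicate.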

[27] = Antitumor activity against mouse 67NR cells allografted in BALB/c mouse assessed as tumor growth inhibition at 50 mg/kg, po for 5 days a week and measured 3 times a week relative to control; assay type: functional; details: 168 h, time 1 weeks, read-out: TGI
Method in brief: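 Female BALB/c mice, 7–8 weeks old, received 1.5 × 10⁵ 67NR cells in 0.05 mL Hanks fluid into the mammary fat pad. At about 50 mm³ average tumor volume, mice were randomized to six groups of nine. Dosing was 50 mg/kg b.w. orally, 5 days a week, for 17 days of observation. Tumor volume was measured three times weekly. TGI was calculated from tumor volume versus the control group, using one-way ANOVA with Dunnett test.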

| Compound | Activity [1] | Activity [2] | Activity [3] | Activity [4] | Activity [5] | Activity [6] | MTD at 168 h [7] [mg/kg] | Activity [9] | Activity [10] | Activity [11] | Activity [12] | Activity [14] | Activity [15] | Activity [16] [%] | inhibition (Mus musculus) | Activity [17] | Activity [18] | Activity [19] | Activity [20] | Activity [21] | also measured |
| --- | --- | --- | --- | --- | --- | --- | --- | --- | --- | --- | --- | --- | --- | --- | --- | --- | --- | --- | --- | --- | --- |
| NS(=O)(=O)Oc1ccc(-c2cn(-c3cc(F)cc(F)c3)nn2)cc1 | Toxic | Non-Toxic | Non-Toxic | Non-Toxic | Toxic | Non-Toxic | 50 | Toxic | Non-Toxic | Non-Toxic | Non-Toxic | Non-Toxic | Toxic | 10.1 | Active | Toxic | Toxic | Non-Toxic | Toxic | Non-Toxic | IC50 (Steryl-sulfatase): 36.8 nM; Activity [8]: Toxic; Activity [13]: Toxic; Activity [22]: 1.3%; Activity [23]: Non-Toxic; Activity [24]: Non-Toxic; Activity [25]: 4.5% |
| NS(=O)(=O)Oc1ccc(-c2cn(-c3cccc(Cl)c3)nn2)cc1 | Toxic | Non-Toxic | Non-Toxic | Non-Toxic | Toxic | Non-Toxic | 50 | Toxic | Non-Toxic | Non-Toxic | Non-Toxic | Non-Toxic | Toxic | 12.1 | Active | Non-Toxic | Toxic | Non-Toxic | Toxic | Non-Toxic | Activity [22]: 5.8%; Activity [23]: Non-Toxic; Activity [24]: Non-Toxic |
| NS(=O)(=O)Oc1ccc(-c2cn(-c3ccc(C(F)(F)F)cc3)nn2)cc1 | – | – | – | – | – | – | – | – | – | – | – | – | – | – | – | – | – | – | – | – | Activity [26]: 2.9% |
| NS(=O)(=O)Oc1ccc(-c2cn(-c3ccc(F)cc3C(F)(F)F)nn2)cc1 | – | – | – | – | – | – | – | – | – | – | – | – | – | – | – | – | – | – | – | – | Activity [26]: 2.4% |
| NS(=O)(=O)Oc1ccc(-c2cn(-c3cccc(C(F)(F)F)c3)nn2)cc1 | – | – | – | – | – | – | – | – | – | – | – | – | – | – | – | – | – | – | – | – | Activity [26]: 1.3% |
| NS(=O)(=O)Oc1ccc(-c2cn(-c3cccc(F)c3)nn2)cc1 | Toxic | Non-Toxic | Non-Toxic | Non-Toxic | Toxic | Non-Toxic | 50 | Toxic | Non-Toxic | Non-Toxic | Non-Toxic | Non-Toxic | Toxic | 13.6 | Active | Toxic | Toxic | Non-Toxic | Toxic | Non-Toxic | Activity [13]: Toxic; Activity [22]: 5.2%; Activity [23]: Non-Toxic; Activity [24]: Non-Toxic; Activity [25]: 4.5% |
| NS(=O)(=O)Oc1ccc(-c2cn(-c3cc(Cl)cc(Cl)c3)nn2)cc1 | Toxic | Non-Toxic | Non-Toxic | Non-Toxic | Toxic | Non-Toxic | 50 | Toxic | Non-Toxic | Non-Toxic | Non-Toxic | Non-Toxic | Toxic | 14.5 | Active | Toxic | Toxic | Non-Toxic | Toxic | Non-Toxic | inhibition in vivo at 50 mg/kg [27]: 51%; Activity [22]: 5.1%; Activity [23]: Non-Toxic; Activity [24]: Non-Toxic |
